Assay outcomes (PubChem)
PfG6PD inh – PfG6PD enzyme inhibitors, primary screen, biochemical, fluorescence intensity, uHTS | 350,000 tested, 0.78% active | inhibition, % at 20 µM | PfGluPho enzyme, NADPH resazurin-diaphorase fluorescence | glucose-6-phosphate dehydrogenase-6-phosphogluconolactonase (Plasmodium falciparum 3D7);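 active = inhibition reaching at least a set limit at 20 µM in the primary screen, cut at about 59% in these data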
Redox H2O2 prof – compounds producing H2O2 with reducing agent – biochemical, NIH compound library profiling, artefact control for MLSCN library redox annotation, primary screen; 200,000 tested, 0.03% active; activation, % at 10 µM; DTT-dependent redox cycling H2O2, phenol red/HRP absorbance; 100% = 100 µM peroxide control, 0% = buffer;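 active = activation of at least 50% relative to the plate's high and low controls in the primary single-dose screen; inactive = activation below 50%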;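 also: compound incubated with DTT at 0.8 mM final as the reducing agent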
G6PDH CS – L. mesenteroides G6PDH inhibitors, counter-screen for G6PDH-coupled screening assays, biochemical, Leuconostoc mesenteroides enzyme | Purified L. mesenteroides G6PDH, diaphorase/resazurin coupled fluorescence, 45 min | 200,000 tested, 0.12% active | glucose-6-phosphate dehydrogenase [Leuconostoc mesenteroides] | inhibition, % at 5 µM
Diaphorase inh – diaphorase inhibitors and chemical oxidizers, primary screen, counter-screen for diaphorase-coupled primary assays, biochemical, uHTS, resorufin fluorescence | diaphorase resazurin-to-resorufin fluorescence, NADH, 16 min; bacterial (C. kluyveri) enzyme, not human | 190,000 tested, 0.69% active | inhibition, % at 20 µM;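 active = primary screen inhibition at 20 µM above a set limit, cut at about 50% in these data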
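controls = No-NADH positive control and DMSO neutral control | system = Clostridium kluyveri diaphorase enzyme | timing = reaction incubation of 16 min at room temperature | signal = resorufin fluorescence 544/590 nm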
Lmaj promast – Leishmania major promastigote growth inhibition, primary screen; Leishmania major promastigotes, resazurin fluorescence viability; inhibition, % at 10 µM; 200,000 tested, 9% active;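 also: promastigotes grown with compound for 44 hours at 28 °C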
Diaphorase act – compounds boosting diaphorase resazurin reduction – biochemical, uHTS, resorufin fluorescence, counter-screen for diaphorase-coupled primary assays, primary screen; Diaphorase/resazurin coupled assay, 16 min; stronger effect = higher value; 1 = vehicle wells, 0 = NADH-free wells; activation factor at 20 µM; 190,000 tested, 0.005% active; AID 1229, 2008;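 active = diaphorase activity raised at least twofold by the compound at 20 µM; inactive = activation factor below 2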
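Material: Clostridium kluyveri diaphorase, purified enzyme; Quantity: enzyme 0.07 U/mL final; Medium: HEPES pH 7.4 buffer with MgCl2 and Tween 20; Dosing: single compound dose of 20 µM, 1% DMSO final; Schedule: 16 min reaction at room temperature; Measured by: red resorufin fluorescence at 544/590 nm excitation/emission.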
Numbers stand for hits. The sample as a whole holds a higher share of hits than the screen did. Rule as the data show it, unless noted: active = inhibition above about 50%; inactive = the rest.

`CCC1=C/C(=C/c2sc3ccccc3[n+]2CC)CC(C)(C)C1` gave PfG6PD inh 61, Redox H2O2 prof inactive, G6PDH CS inactive, Diaphorase inh inactive, Lmaj promast 99 and Diaphorase act inactive.
`O=C(NCc1nc2ccccc2[nH]1)C1=C[C@H](c2csc3ccccc23)C[C@H](OCc2ccc(CO)cc2)O1` gave PfG6PD inh inactive.
O=C(c1ccco1)N1CCN(C(=O)C(Sc2ccccc2)c2ccccc2)CC1 (centres undefined) was read as PfG6PD inh inactive, Redox H2O2 prof inactive, G6PDH CS inactive, Diaphorase inh inactive, Lmaj promast 59.1 and Diaphorase act inactive.
Screening Cc1[nH]nc2c1C(c1ccsc1)C(C#N)=C(N)O2 (centres undefined) returned PfG6PD inh inactive, Redox H2O2 prof inactive, G6PDH CS inactive, Diaphorase inh inactive, Lmaj promast 57 and Diaphorase act inactive.
CCOC(=O)c1c(C)n(C)c2ccc(OCC(O)CN3CCN(C)CC3)cc12 (centres undefined) was read as PfG6PD inh inactive, Redox H2O2 prof inactive, G6PDH CS inactive, Diaphorase inh inactive, Lmaj promast 76 and Diaphorase act inactive.
For O=C1C(=O)N(c2nccs2)C(c2ccccc2F)/C1=C(\O)c1ccc2c(c1)OCCO2 (centres undefined) the results were PfG6PD inh inactive.
`Cc1ccc(/C=C/C(=O)OCC(=O)NC(=O)NCc2ccco2)cc1` gave PfG6PD inh inactive.
`CCOC(=O)c1ccccc1-c1csc(N)n1` gave PfG6PD inh inactive, Redox H2O2 prof inactive, G6PDH CS inactive, Diaphorase inh 81, Lmaj promast inactive and Diaphorase act inactive.
Screening CCOCCCNCc1ccc(OC)cc1 returned PfG6PD inh inactive, Redox H2O2 prof inactive, G6PDH CS inactive, Diaphorase inh inactive, Lmaj promast inactive and Diaphorase act inactive.
For Cn1c(SCC(=O)NCc2ccco2)nnc1-c1c[nH]c2ccccc12 the results were PfG6PD inh inactive, Redox H2O2 prof inactive, G6PDH CS inactive, Diaphorase inh inactive, Lmaj promast inactive and Diaphorase act inactive.
Cc1nn(-c2ccccc2)c(N2CCCC2)c1/C=N/n1cnc2scc(-c3ccccc3)c2c1=O was read as PfG6PD inh inactive, Redox H2O2 prof inactive, G6PDH CS inactive, Diaphorase inh inactive, Lmaj promast 56 and Diaphorase act inactive.
`COc1ccc(NC(=O)C2CCC(C(C)(C)C)CC2)cc1S(=O)(=O)N1CCCCC1` (centres undefined) gave PfG6PD inh inactive, Redox H2O2 prof inactive, G6PDH CS inactive, Diaphorase inh inactive, Lmaj promast 99 and Diaphorase act inactive.
COC(=O)c1ccc(CN2CCN(CC=C(C)C)C(CCO)C2)cc1 (centres undefined) was read as PfG6PD inh inactive, Redox H2O2 prof inactive, G6PDH CS inactive and Lmaj promast 73.0.
Cc1nn(CC(=O)N2CCN(c3ccc(Cl)cc3)CC2)c(=O)c2cccn12 was read as PfG6PD inh inactive.
For CC(C)N1C(=O)S/C(=C/c2cccnc2)C1=O the results were PfG6PD inh inactive, Redox H2O2 prof inactive, G6PDH CS inactive, Diaphorase inh inactive, Lmaj promast 71.0 and Diaphorase act inactive.
`CC(C)Cn1c(-c2csc3c2CCCC3)n[nH]c1=S` gave PfG6PD inh inactive, Redox H2O2 prof inactive, G6PDH CS inactive, Diaphorase inh inactive, Lmaj promast inactive and Diaphorase act inactive.
`O=C(CN1CC(c2ccccc2)CC1=O)N/N=C/c1cc(Br)ccc1O` (centres undefined) gave PfG6PD inh inactive, Redox H2O2 prof inactive, G6PDH CS inactive, Diaphorase inh inactive, Lmaj promast 98 and Diaphorase act inactive.
